pIC50, pKi: −log10 of the molar value.
How the values were obtained:
[1] = target: T1, Neuropeptide Y receptor type 5 (Homo sapiens, UniProt Q15761); assay: Inhibition of [125I]PYY binding to human recombinant Neuropeptide Y receptor type 5 in LMtk-cells
T1 sequence (Q15761 whole entry): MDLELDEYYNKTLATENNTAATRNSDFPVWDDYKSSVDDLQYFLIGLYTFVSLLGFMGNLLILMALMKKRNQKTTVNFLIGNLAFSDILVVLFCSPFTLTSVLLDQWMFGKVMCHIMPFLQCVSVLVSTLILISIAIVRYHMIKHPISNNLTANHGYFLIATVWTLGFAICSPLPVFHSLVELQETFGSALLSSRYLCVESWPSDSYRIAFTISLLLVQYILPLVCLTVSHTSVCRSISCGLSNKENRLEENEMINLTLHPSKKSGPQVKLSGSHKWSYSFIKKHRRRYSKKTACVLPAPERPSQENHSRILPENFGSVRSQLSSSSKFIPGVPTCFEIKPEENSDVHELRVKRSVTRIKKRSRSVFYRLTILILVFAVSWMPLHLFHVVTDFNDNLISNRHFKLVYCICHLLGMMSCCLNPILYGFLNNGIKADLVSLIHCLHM
Outline: (§1)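 Radioligand displacement used [125I]PYY on human recombinant Y5 receptors expressed in LMtk- cells. Values are mean ± SE, n = 3.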

[2] = target: T1, Neuropeptide Y receptor type 5; assay: Inhibition of [125I]PYY binding human recombinant Neuropeptide Y receptor type 5 in LMtk-cells; outline: as §1
[3] = target: T1, Neuropeptide Y receptor type 5; assay: Antagonistic activity of compound was determined by its ability to inhibit NPY induced [Ca2+]i increases in CHO cells which expressed the recombinant human Neuropeptide Y receptor type 5; assay type: functional, cell-based
Outline: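 Human recombinant Y5 receptor co-expressed with Gqi5 in CHO cells. Cells were stimulated with 100 nM NPY and inhibition of the intracellular Ca2+ rise was measured. IC50 is given as mean ± SE, n = 3.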

[4] = Time required for peak plasma concentration was determined for compound in SD rats when administered perorally at 10 mg/kg; assay type: ADME, organism-based; parameters: dose 10 mg/kg, route oral; conditions: Sprague-Dawley, rat, po
Outline: (§2)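 Pharmacokinetics in SD rats: intravenous dose 1 mg/kg and oral dose 10 mg/kg. Parameters derived from plasma levels were t1/2, Vdss and CLtot (iv), and t1/2, Tmax, Cmax and F (po).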

[5] = Half life (1 mg/kg) was determined in SD rats when administered intravenously; assay type: ADME, organism-based; conditions: Sprague-Dawley, rat, in vivo, iv; outline: as §2
[6] = Volume of distribution was determined in SD rats when administered intravenously, at 1 mg/kg compound dosage; assay type: ADME, organism-based; parameters: dose 1 mg/kg, route intravenous; conditions: Sprague-Dawley, rat, in vivo, iv, read-out: Vdss; outline: as §2
[7] = Bioavailability was determined for compound in SD rats when administered perorally at 10 mg/kg; assay type: ADME, organism-based; conditions: Sprague-Dawley, rat, in vivo, po, read-out: Fmean; outline: as §2
[8] = Total body clearance was determined in SD rats when administered intravenously, at 1 mg/kg compound dosage; assay type: ADME, organism-based; parameters: dose 1 mg/kg, route intravenous; conditions: Sprague-Dawley, rat, in vivo, iv, read-out: CLtotal; outline: as §2
Rattus norvegicus = assay: Peak plasma concentration was determined for compound in SD rats when administered perorally at 10 mg/kg; assay type: ADME, organism-based; parameters: dose 10 mg/kg, route oral; conditions: in vivo, po; outline: as §2
[9] = The concentration in brain was determined in SD rats at 2 hr after peroral administration of 10 mg/kg; assay type: ADME, organism-based; parameters: dose 10 mg/kg, route oral; conditions: Sprague-Dawley, rat, po
[10] = Half life (10 mg/kg) was determined in SD rats when administered perorally; assay type: ADME, organism-based; conditions: Sprague-Dawley, rat, in vivo, po; outline: as §2

| Structure (SMILES) | pKi [1] | pIC50 [2] | further results |
| --- | --- | --- | --- |
| O=C(Nc1cc(-c2ccccc2Cl)n[nH]1)C1Cc2ccccc2C1 | 6.35 | – | – |
| O=C(Nc1cc(-c2ccc(Cl)cc2)n[nH]1)c1cccc2ccccc12 | – | < 6.00 | – |
| O=C(Cc1ccc2ccccc2c1)Nc1cc(-c2ccc(Cl)cc2)n[nH]1 | – | 7.33 | – |
| Cc1ccc(-c2cc(NC(=O)C3Cc4ccccc4C3)[nH]n2)cc1 | 7.10 | – | – |
| O=C(Nc1cc(-c2cccc(Cl)c2)n[nH]1)C1Cc2ccccc2C1 | 6.92 | – | – |
| COc1ccc(-c2cc(NC(=O)C3Cc4ccccc4C3)[nH]n2)cc1 | 7.21 | – | – |
| O=C(Nc1cc(-c2ccc(Cl)cc2)n[nH]1)c1ccccc1 | – | < 6.00 | – |
| O=C(CCCc1ccccc1)Nc1cc(-c2ccc(Cl)cc2)n[nH]1 | – | 6.35 | – |
| COc1ccc(-c2cc(NC(=O)C3Cc4ccccc4C3)[nH]n2)cc1OC | 7.48 | – | – |
| O=C(Cc1cccc2ccccc12)Nc1cc(-c2ccc(Cl)cc2)n[nH]1 | – | 6.50 | – |
| CC(C)Oc1ccc(-c2cc(NC(=O)C3Cc4ccccc4C3)[nH]n2)cc1 | 7.04 | – | – |
| O=C(Nc1cc(-c2ccccc2)[nH]n1)C1Cc2ccccc2C1 | 6.59 | – | – |
| O=C(O)CCc1cccc(CC(=O)Nc2cc(-c3ccc(Cl)cc3)n[nH]2)c1 | 7.80 | 7.79 | – |
| COc1ccc(-c2cc(NC(=O)Cc3ccc4ccccc4c3)[nH]n2)cc1OC | 8.08 | – | – |
| O=C(CCc1ccccc1)Nc1cc(-c2ccc(Cl)cc2)n[nH]1 | – | < 6.00 | – |
| O=C(Cc1ccccc1)Nc1cc(-c2ccc(Cl)cc2)n[nH]1 | – | 6.10 | – |
| O=C(Nc1cc(-c2ccc(Cl)cc2)n[nH]1)c1ccc(-c2ccccc2)cc1 | – | < 6.00 | – |
| O=C(Nc1cc(-c2ccc(Cl)cc2)n[nH]1)c1ccc2ccccc2c1 | – | < 6.00 | – |
| O=C(Nc1cc(-c2ccc(Cl)cc2)n[nH]1)C1Cc2ccccc2C1 | 7.23 | – | – |
| COc1ccc(-c2cc(NC(=O)C3Cc4ccc5ccccc5c4C3)[nH]n2)cc1OC (racemic) | 8.55 | – | – |
| O=C(Nc1cc(-c2ccncc2)[nH]n1)C1Cc2ccc3ccccc3c2C1 (racemic) | 8.00 | – | – |
| CCc1cc(-c2cc(NC(=O)C3Cc4ccc5ccccc5c4C3)[nH]n2)ccn1 (racemic) | 8.14 | – | – |
| CCc1cc(-c2cc(NC(=O)C3Cc4ccc5ccccc5c4C3)[nH]n2)ccn1 (stereo in doubt; (+)-7) | 7.60 | – | pIC50 [3]: 7.55 |
| CCc1cc(-c2cc(NC(=O)C3Cc4ccc5ccccc5c4C3)[nH]n2)ccn1 (stereo in doubt; (-)-7) | 8.46 | – | Tmax [4]: 2 h; half-life [5]: 52.8 min; Vd [6]: 0.62 L/kg; bioavailability [7]: 70%; clearance [8]: 9.52 mL/min/kg; Cmax (Rattus norvegicus): 5 µM; pIC50 [3]: 7.85; concentration at 2 h [9]: 450 nM; half-life [10]: 114 min |
